Measurements taken from ChEMBL document CHEMBL1149561, “Synthesis of benzothiazole semicarbazones as novel anticonvulsants--the role of hydrophobic domain” (Bioorg Med Chem Lett, 2007).

Legend:
Mus musculus [1] = assay: Anticonvulsant activity in Swiss Albino mouse at 30 mg/kg after 0.5 hrs by MES screen test; format: functional
Method in brief: (§1)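 Swiss albino mice (25–30 g) given 30 mg/kg i.p. Maximal electroshock (MES) seizure test run 0.5 and 4 h after dosing. Activity read out as % of animals protected. Phenytoin at 30 mg/kg i.p. served as standard.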

Mus musculus [2] = assay: Anticonvulsant activity in swiss Albino mouse at 30 mg/kg after 4 hrs by MES screen test; format: functional; method in brief: as §1
Mus musculus [3] = assay: Neurotoxicity in Swiss Albino mouse at 30 mg/kg after 0.5 hrs by rotarod test; format: toxicity, organism-based; design: dose 30 mg/kg; conditions: in vivo
Method in brief: (§2)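 Swiss albino mice received 30 mg/kg i.p. Motor impairment scored on the rotarod 0.5 and 4 h after dosing. Results given as number of animals showing toxicity over number tested.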

Mus musculus [4] = assay: Neurotoxicity in Swiss Albino mouse at 30 mg/kg after 4 hrs by rotarod test; format: toxicity, organism-based; design: dose 30 mg/kg; conditions: in vivo; method in brief: as §2
[5] = Lipophilicity, log P of the compound; format: physicochemical; conditions: octanol/water

SMILES	Activity (Mus musculus [1]) [%]	Activity (Mus musculus [2]) [%]	Activity (Mus musculus [3])	Activity (Mus musculus [4])	logP [5]
C/C(=N\NC(=O)Nc1nc2ccc(C)cc2s1)c1ccccc1	33.3	33.3			
COc1ccc(/C(C)=N/NC(=O)Nc2nc3ccc(C)cc3s2)cc1	83.3	83.3	Not Active	Not Active	
C/C(=N\NC(=O)Nc1nc2ccc(Cl)cc2s1)c1ccc([N+](=O)[O-])cc1	33.3	33.3			
COc1ccc2nc(NC(=O)N/N=C(\C)c3ccc(O)cc3)sc2c1	66.6	50			
C/C(=N\NC(=O)Nc1nc2ccc(Cl)cc2s1)c1ccccc1	100	83.3	Not Active	Not Active	3.12
COc1ccc2nc(NC(=O)N/N=C(\C)c3ccccc3)sc2c1	83.3	66.6	Not Active	Not Active	
O=C1NC(=O)C(c2ccccc2)(c2ccccc2)N1 [PHENYTOIN]	100	100	Not Active	Not Active	
COc1ccc2nc(NC(=O)NN=C(c3ccccc3)c3ccccc3)sc2c1	100	100	Not Active	Not Active	
COc1ccc(/C(C)=N/NC(=O)Nc2nc3ccc(OC)cc3s2)cc1	83.3	83.3	Not Active	Not Active	
C/C(=N\NC(=O)Nc1nc2ccc(Cl)cc2s1)c1ccc(O)cc1	50	50			
COc1ccc(/C(C)=N/NC(=O)Nc2nc3ccc(Cl)cc3s2)cc1	66.6	66.6			
COc1ccc2nc(NC(=O)N/N=C(\C)c3ccc([N+](=O)[O-])cc3)sc2c1	100	100	Not Active	Not Active	
C/C(=N\NC(=O)Nc1nc2ccc(C)cc2s1)c1ccc([N+](=O)[O-])cc1	100	100	Not Active	Not Active	3.22
C/C(=N\NC(=O)Nc1nc2ccc(C)cc2s1)c1ccc(O)cc1	66.6	66.6			
Cc1ccc2nc(NC(=O)NN=C(c3ccccc3)c3ccccc3)sc2c1	33.3	33.3			
O=C(NN=C(c1ccccc1)c1ccccc1)Nc1nc2ccc(Cl)cc2s1	50	33.3			
